A selection: hits, their analogues and other compounds. The true share with any hit is near 2.3%.
TRPC4 inh: inhibitors of mouse TRPC4 channel; Q9QUQ5; HEK293 TRPC4beta/mu-opioid, DAMGO-evoked Fluo4 calcium flux; hits give low values; B-score at 10 µM; hit rate 0.39% among 300,000;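 active = B-score over 3 SD under the library average, no early fluorescence shift, positive overall ratio signal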
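Signal: kinetic Fluo4 fluorescence imaging of calcium influx. Material: stable TRPC4beta/mu-opioid receptor HEK293 cells. Probe or stimulus: DAMGO in two steps, submaximal then maximal.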
TRPC6 inhibitor: blocks the mouse TRPC6 cation channel; Q61143; HEK293-TRPC6, membrane potential dye, ACh-evoked depolarization; hits give low values; B-score at 10 µM; hit rate 1.1% among 310,000;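 active = B-score under library mean minus 3 SD, initial fluorescence not abnormally high, positive integrated signal ratio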;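 note: B-score derived from integrated fluorescence ratio over the kinetic read; more negative B-score means stronger inhibition of depolarization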
TRPC4 PAM: allosteric potentiators of mouse TRPC4 channel; HEK293 TRPC4beta/mu-opioid, DAMGO EC20, Fluo-4 Ca2+ flux; hits give high values; hit rate 0.42% among 310,000; B-score at 10 µM;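 active = B-score of calcium response area above 5 SD of library B-scores, with initial fluorescence ratio within 5 SD of library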;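 note: B-score of integrated fluorescence ratio over time as area under calcium response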
TRPC6 act: activators of mouse TRPC6 channel; HEK293-TRPC6 membrane potential dye fluorescence; hits give high values; B-score at 10 µM; hit rate 0.13% among 310,000;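 active = B-score of the integrated fluorescence ratio above library mean plus 3 SD, and starting fluorescence ratio within library mean plus 5 SD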;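 note: higher score means more depolarization so channel activation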
TRPC4 agonist: opens the mouse TRPC4 cation channel; B-score at 10 µM; HEK293 TRPC4beta/mu-opioid, Fluo4 calcium fluorescence; hits give high values; hit rate 0.49% among 310,000;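 active = B-score above 5 SD of library B-scores, and initial fluorescence ratio not above library mean plus 5 SD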;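 note: positive B-score marks a calcium rise read as TRPC4 activation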
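Test system: HEK293 cells stably co-expressing mouse TRPC4beta and mu-opioid receptor | Schedule: Fluo4 dye loading 45 min at room temperature, 110 s recording | Measured by: Kinetic Fluo4 calcium fluorescence, 5 s baseline at 1 Hz | Evaluation: B score of integrated ratio | Controls: Buffer (low) and maximal DAMGO (high)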
* hit, by the source's call; i = inactive.

SMILES	TRPC4 inh	TRPC6 inhibitor	TRPC4 PAM	TRPC6 act	TRPC4 agonist
C/C=C1/CN2C3CC1C(CO)(C(=O)OC)C2Cc1c3n(C)c2ccccc12 (stereo not drawn)	i	i	i	i	i
C/C(=N\NC(=O)c1ccncc1)c1c(O)[nH]c(=O)[nH]c1=O	i	i	i	i	i
CN1C(=O)c2ccccc2NC(=O)[C@]12O[C@@H]2c1ccccc1	i	i	i	i	i
C=C(C)[C@@]12OC3(c4ccccc4)O[C@@H]1C1[C@@H]4O[C@]4(CO)[C@@H](O)[C@]4(O)C(=O)C(C)=C[C@H]4[C@@]1(O3)[C@H](C)[C@H]2OC(=O)/C=C/C=C/c1ccccc1 (stereo partly drawn)	-6*	i	i	i	i
COc1ccc2[nH]cc(CCN(C)C)c2c1	i	i	19*	i	i
CN(C)C(CNC(=O)Cc1c(Cl)cccc1Cl)c1ccccc1 (stereo not drawn)	i	i	i	i	219*
c1ccc2sc(C3CCNCC3)nc2c1	i	i	i	i	i
O=C(c1ccc2c3c(cccc13)CC2)C1CCCN(CC2CC2)C1 (stereo not drawn)	i	i	i	i	158*
O=C(Nc1ccccc1Cl)OC1CN2CCC1CC2 (stereo not drawn)	i	i	25*	i	i
CCOc1c(Cl)cc(CNC(C)C(O)c2ccccc2)cc1OC (stereo not drawn)	-6*	i	i	i	i
c1ccc(-c2cc(-c3ccccc3)[n+](-c3ccccc3)c(-c3ccccc3)c2)cc1	i	i	18*	i	i
Cc1cc(NCCN)nc2ccccc12	i	i	28*	i	i
CCC(CO)NC(=O)C1C=C2c3cccc4[nH]cc(c34)CC2N(C)C1 (stereo not drawn)	i	i	i	i	73*
O=C1CN=C(c2cccc(Br)c2)c2cc(Br)ccc2N1	i	i	i	i	i
O=CC(Br)P(=O)(N1CCOCC1)N1CCOCC1 (stereo not drawn)	i	i	i	i	i
CCC(C)C1NC(=O)C(C(C)=O)=C1O (stereo not drawn)	i	i	i	i	i
CN(C)c1ccc(-[n+]2c(-c3ccccc3)cc(-c3ccccc3)cc2-c2ccccc2)cc1	i	i	11*	i	i
COc1ccc(C(=O)C2CCCN(C3CSCCSC3)C2)c(C)c1 (stereo not drawn)	i	i	i	i	59*
CCN1CCC(NCC2CCCCC2)CC1	i	i	i	i	i
O=c1cccc2n1C[C@@H]1C[C@@H]2CN(CC(O)c2ccc([N+](=O)[O-])cc2)C1 (stereo partly drawn)	i	i	i	i	i
CNc1cc(N2CCN(C)CC2)ccc1[N+](=O)[O-]	i	i	i	i	i
Clc1cccc(C2NCCc3[nH]cnc32)c1 (stereo not drawn)	i	i	i	i	50*
CCN(CC)c1ccc(CNCCc2ccccc2F)cc1	i	i	i	i	i
COc1ccccc1CN1CCCC(C(=O)c2ccccc2SC)C1 (stereo not drawn)	i	i	i	i	i
COc1ccc(C(C)=O)cc1Cc1c(O)[nH]c(=S)[nH]c1=O	i	i	i	i	i
SMILES	TRPC4 inh	TRPC6 inhibitor	TRPC4 PAM	TRPC6 act	TRPC4 agonist
COc1ccc(CCNCc2sccc2C)cc1	i	i	i	i	i
Cc1cccc(NC2=NCCCS2)c1	i	i	i	i	i
COc1ccc(OC)c(CN2CCCC(C(=O)c3sccc3C)C2)c1 (stereo not drawn)	-6*	i	i	i	i
CCc1n[nH]c(CCN)n1	i	i	i	i	155*
N=c1n(CCO)c2ccccc2n1Cc1ccccc1	-7*	i	i	i	i
C=CCN1C(=O)NC(=O)C(CCc2ccncc2)(CCc2ccncc2)C1=O	i	i	i	i	i
O=C(c1ccc2c3c(cccc13)CC2)C1CCCN(Cc2ncc[nH]2)C1 (stereo not drawn)	i	i	i	i	46*
CCc1ccc(CNCCc2ccc(F)cc2)cc1	i	i	i	i	i
CCc1ccc(OCCCN=C(C)c2c(O)n(C)c(=O)n(C)c2=O)cc1	i	i	16*	i	i
C/C=C(\C)C(=O)OC1C(C)=C2C(C1OC(=O)CCCCC)C(C)(OC(C)=O)CC(OC(=O)CCC)C1(O)C2OC(=O)C1(C)O (stereo not drawn)	i	-5.77*	i	i	71*
CC(N)Cc1c[nH]c2c1ccc1ccccc12 (stereo not drawn)	i	i	i	i	92*
COc1ccc(CNC(=O)/C=C/c2ccc3[nH]cc(CCN(C)C)c3c2)cc1	i	i	i	i	45*
CN(C)C1(CNC(=O)c2ccc(Cl)c(S(=O)(=O)NCc3ccco3)c2)CCCCC1	i	i	i	i	73*
O=C(c1cc([N+](=O)[O-])ccc1N1CCNCC1)N1CCOCC1	i	i	i	i	i
COc1ccc2c(CCN)c[nH]c2c1	i	i	i	i	81*
CCOC(=O)c1ccc(-[n+]2c(-c3ccccc3)cc(-c3ccccc3)cc2-c2ccccc2)cc1	i	i	i	i	i
Cc1ccc2[nH]c(=S)n(-c3cccnc3)c(=O)c2c1	i	i	i	i	i
Cc1ccc(C(=O)NC2CC3CCC(C2)N3)cc1 (stereo not drawn)	-5*	i	i	i	i
C=CCN1CC[C@]23c4c5ccc(O)c4O[C@H]2/C(=N/NC(=O)c2ccccc2)CC[C@@]3(O)[C@H]1C5	i	i	i	i	49*
CC(C)c1ccccc1OCC(=O)N1CCCN(C)CC1	i	i	i	i	i
COc1ccc(O)c(CN2CCCC(C(=O)c3sccc3C)C2)c1 (stereo not drawn)	-7*	i	i	i	i
CS(=O)(=O)Nc1ccc(Cc2noc(-c3ccc4[nH]cc(CCN)c4c3)n2)cc1	i	i	i	i	i
CCNC(=O)C1OC(n2cnc3c(N)ncnc32)C(O)C1O (stereo not drawn)	i	i	i	i	53*
